A selection: hits, their analogues and other compounds. The true share with any hit is near 3.7%.
KCNK3 inh = human KCNK3 channel inhibitors, primary screen, CHO cells, FluxOR thallium flux, B-score. Potassium channel subfamily K member 3 (Homo sapiens), O14649. FluxOR fluorescence; hits give low values. B-score at 10 µM. 340,000 tested, 0.84% active. AID 602410, 2012;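 active means B-score under library mean minus 4 SD, starting fluorescence ratio at most library mean plus 5 SD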;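 further: more negative B-score means stronger inhibition of thallium flux through KCNK3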
Target sequence (O14649 whole entry, looked up): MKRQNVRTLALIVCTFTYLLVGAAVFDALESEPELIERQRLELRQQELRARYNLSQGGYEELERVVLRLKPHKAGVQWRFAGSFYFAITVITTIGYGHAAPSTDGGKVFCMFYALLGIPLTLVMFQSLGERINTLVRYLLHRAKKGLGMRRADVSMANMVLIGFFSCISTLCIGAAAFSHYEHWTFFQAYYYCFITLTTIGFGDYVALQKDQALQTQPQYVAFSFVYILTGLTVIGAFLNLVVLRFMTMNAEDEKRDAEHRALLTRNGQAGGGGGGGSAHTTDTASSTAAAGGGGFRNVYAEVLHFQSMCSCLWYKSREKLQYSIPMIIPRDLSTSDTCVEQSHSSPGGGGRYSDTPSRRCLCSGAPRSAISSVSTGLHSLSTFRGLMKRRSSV
KCNK9 inh = KCNK9 potassium channel inhibitors, primary screen, HEK293 cells, thallium flux; Potassium channel subfamily K member 9 (Homo sapiens), Q9NPC2; B-score at 10 µM; FluxOR thallium flux fluorescence; hits give low values; 310,000 tested, 1.2% active;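 active means ratio B-score over 3 SD below the library mean, with starting fluorescence within 5 SD of its mean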;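 further: negative B-score means less thallium flux so channel inhibition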
Target sequence (Q9NPC2 whole entry, looked up): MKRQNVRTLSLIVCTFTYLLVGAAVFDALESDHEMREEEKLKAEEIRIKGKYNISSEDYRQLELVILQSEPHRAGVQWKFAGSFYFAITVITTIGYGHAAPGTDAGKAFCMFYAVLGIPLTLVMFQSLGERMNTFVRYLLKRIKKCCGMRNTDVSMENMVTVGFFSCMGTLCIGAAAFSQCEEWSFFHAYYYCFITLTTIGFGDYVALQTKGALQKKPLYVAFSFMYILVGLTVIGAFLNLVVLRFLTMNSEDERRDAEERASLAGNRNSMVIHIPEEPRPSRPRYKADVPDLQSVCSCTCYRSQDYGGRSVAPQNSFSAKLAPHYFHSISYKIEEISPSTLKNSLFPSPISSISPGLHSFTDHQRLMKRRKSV
Kir21 block = inhibitors of mouse Kir2.1 inward-rectifier potassium channel; 310,000 tested, 0.85% active; Inward rectifier potassium channel 2 (Mus musculus), P35561; B-score at 10 µM; HEK293-Kir2.1, FluxOR thallium flux fluorescence; hits give low values;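 active means fluorescence ratio B-score at or below minus 3 SD of library scores, with starting-brightness B-score within 2 SD, cut at about -4.2 in these data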;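 further: channel flux triggered by added potassium and thallium sulfate stimulus; B-score of peak minus minimum fluorescence over baseline after thallium stimulus; more negative B-score means stronger Kir2.1 block with less thallium influx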
KCNQ1 block = inhibitors of human KCNQ1 channel, primary screen, cell-based, thallium flux, high-throughput. CHO-K1 KCNQ1, FluxOR thallium flux fluorescence; hits give high values. AID 2642, 2010. B-score at 10 µM. 310,000 tested, 1.3% active;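 active means compounds whose thallium flux B-score, printed positive for inhibition, exceeds three library SD while starting fluorescence stays within three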;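 further: channel opened by potassium depolarization with thallium stimulus after 20 min compound exposure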
KCNQ1 act = potentiators or activators of KCNQ1 channel, primary screen, cell-based, thallium flux, high-throughput | Potassium voltage-gated channel subfamily KQT member 1 (Homo sapiens), P51787 | CHO-K1 KCNQ1, thallium flux FluxOR fluorescence; hits give high values | B-score at 10 µM | 310,000 tested, 0.35% active | AID 2648, 2010;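 active means fluorescence ratio B-score, a plate-corrected score, at least three library SD, with initial intensity B-score within 5 SD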
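Assay system: stable KCNQ1 CHO-K1 line; medium: assay buffer, equal DMSO in all wells; timing: 90 min dye loading and 20 min compound exposure, both at room temperature; technique: kinetic FluxOR thallium fluorescence, 10-s 1-Hz baseline, 110-s post-stimulus read; read-out basis: B score of baseline-normalized fluorescence ratio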
hERG protect = hERG rescue from dofetilide block, primary screen, cell-based, CHO-hERG, FluxOR thallium flux, dofetilide IC70 | dofetilide IC70 present | 310,000 tested, 0.51% active | AID 1511, 2009 | activation (rescue from dofetilide block), less the hit threshold, % at 10 µM;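 active means activation above the mean of controls blocked by dofetilide plus 5 SD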;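 further: thallium influx through hERG after potassium depolarization seen as dye fluorescence rise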
KCNQ1 inh valid = KCNQ1 potassium channel inhibitors, confirmation, cell-based, Tl flux, duplicate | 1,600 tested, 93% active | KCNQ1 cell line, FluxOR thallium flux fluorescence | inhibition, % at 10 µM | AID 588353, 2011 | shares compounds with KCNQ1 block;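 active means primary screen active, with duplicate mean exceeding buffer control mean plus 3 SD of buffer wells, cut at about 28% in these data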
CHO Tl flux = thallium flux effects in parental CHO cells, counter-screen for KCNQ1 inhibitor project, cell-based, Tl flux; parental CHO-K1, FluxOR thallium flux fluorescence ratio; hits give low values; zero means no signal rise above baseline; shares compounds with KCNQ1 block; fluorescence ratio (Tl flux) at 10 µM; 1,600 tested, 21% active; AID 588366, 2011;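 active means mean of duplicate thallium-flux fluorescence ratios in parental host cells more than 5 SD below the buffer control mean, cut at about 0.38 in these data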;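 further: ratio is peak minus minimum fluorescence divided by baseline fluorescence; actives read low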
KCNQ2 spec = KCNQ2 channel inhibition, selectivity assay for KCNQ1 inhibitor project, cell-based | inhibition, % at 10 µM | AID 651746, 2012 | 1,600 tested, 71% active | shares compounds with KCNQ1 block | KCNQ2 cells, FluxOR thallium flux fluorescence;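 active means mean percent inhibition of the KCNQ2 thallium signal more than 5 SD above the buffer-only control wells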;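 further: KCNQ2 expressed in CHO cells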
KCNQ1-KCNE1 inh = KCNQ1/KCNE1 channel inhibition, selectivity assay for KCNQ1 inhibitor project, CHO-K1 cells, thallium flux, FluxOR; shares compounds with KCNQ1 block; AID 652147, 2013; 1,600 tested, 77% active; inhibition, % at 10 µM; FluxOR thallium flux fluorescence;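 active means mean percent inhibition of duplicate wells above the buffer-only control mean plus 3 SD of those controls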
Large screens that a line does not name were inactive (follow-up assays come after a bar, where shown).

Cc1ccc(-c2n[nH]c(=S)n2/N=C/c2ccc(C)o2)cc1	KCNQ1 block 6 | KCNQ1 inh valid inactive | CHO Tl flux inactive | KCNQ2 spec inactive | KCNQ1-KCNE1 inh inactive
COc1ccccc1Oc1ccc(Oc2ccccc2OC)cc1	KCNQ1 block 7 | KCNQ1 inh valid 126 | CHO Tl flux 0.36 | KCNQ2 spec 125% | KCNQ1-KCNE1 inh 108%
CS(=O)(=O)c1ccc(Cl)c(NC(=O)CSc2nnc(C3CC3)n2C2CC2)c1	none (no result: KCNK9 inh, Kir21 block, KCNQ1 block, KCNQ1 act, hERG protect)
Cc1nc2ccc(Br)cc2c(-c2ccccc2)c1C(=O)O	KCNQ1 block 6 | KCNQ1 inh valid inactive | CHO Tl flux inactive | KCNQ2 spec 96% | KCNQ1-KCNE1 inh inactive
O=c1c2c(-c3ccccc3)csc2ncn1/N=C/c1cccc([N+](=O)[O-])c1O	none
CCOC(=O)c1cc(C#N)c(N2CCCC2)nc1-c1ccccc1	none
O=C1N(Cc2cccc(Cl)c2)C[C@@H]2C[C@@H](c3cccn3-c3ccccn3)N3CCC[C@@]123	KCNQ1 block 6 | KCNQ1 inh valid 65 | CHO Tl flux inactive | KCNQ2 spec 63% | KCNQ1-KCNE1 inh 46%
Cc1cc(N2CCN(C)CC2)ccc1NC(=O)c1cccc(S(=O)(=O)N2CCc3ccccc3C2)c1	KCNQ1 block 7 | KCNQ1 inh valid inactive | CHO Tl flux inactive | KCNQ2 spec 66% | KCNQ1-KCNE1 inh inactive
N#Cc1c(Cl)nsc1NC(=O)c1ccccc1	KCNQ1 block 6 | KCNQ1 inh valid inactive | CHO Tl flux inactive | KCNQ2 spec inactive | KCNQ1-KCNE1 inh inactive
Cc1nc(SCC(=O)N2c3ccccc3NC(=O)CC2C)c2c(C)c(C)sc2n1 (stereo unspecified)	none (no result: KCNK9 inh, Kir21 block, KCNQ1 block, KCNQ1 act, hERG protect)
Cc1ccc(Cl)cc1N1CCN(S(=O)(=O)c2ccc3c(c2)OCCO3)CC1	KCNQ1 block 7 | KCNQ1 inh valid 113 | CHO Tl flux inactive | KCNQ2 spec 78% | KCNQ1-KCNE1 inh 128%
CCOC(=O)c1cc(C#N)c(SCC(N)=O)[nH]c1=O	none
CCOC(=O)C1(CC2CC2)CCN(Cc2cnc(-c3ccccc3C)nc2)CC1	KCNQ1 block 7 | KCNQ1 inh valid inactive | CHO Tl flux inactive | KCNQ2 spec 78.3% | KCNQ1-KCNE1 inh inactive
CC(=O)NNc1ncnc2ccccc12	none
COc1ccc(C(=O)C2CCCN(Cc3cccn3-c3ccccn3)C2)c(OC)c1 (stereo unspecified)	KCNQ1 block 6 | KCNQ1 inh valid inactive | CHO Tl flux inactive | KCNQ2 spec 60% | KCNQ1-KCNE1 inh inactive
CCCn1c(N)cc(=O)n(CCC)c1=O	none
CC1CCC(NC(=O)Cn2cnc3sccc3c2=O)CC1 (stereo unspecified)	none (no result: KCNK9 inh, Kir21 block, KCNQ1 block, KCNQ1 act, hERG protect)
CC(=O)C1=C(C)NC(SCc2cccc3ccccc23)=C(C#N)C1c1ccco1 (stereo unspecified)	none
Cc1csc2c(N3CCN(C(=O)Nc4ccc(Cl)c(Cl)c4)CC3)ncnc12	KCNQ1 block 11 | KCNQ1 inh valid 160 | CHO Tl flux 0.36 | KCNQ2 spec 90% | KCNQ1-KCNE1 inh active
CC1(C)Cc2c(C#N)c(SCCOc3ccccc3)nc(N3CCOCC3)c2CO1	KCNK3 inh -9.39, KCNQ1 block 7 | KCNQ1 inh valid 83.5 | CHO Tl flux inactive | KCNQ2 spec 65.3% | KCNQ1-KCNE1 inh 164.5%
O=C1CCC/C=C/C[C@H](CC(=O)N(CCO)Cc2ccccc2)C(=O)N[C@@H](Cc2ccccc2)CO1	none (no result: KCNK9 inh, Kir21 block, KCNQ1 block, KCNQ1 act, hERG protect)
O=C(Nc1ccc(F)cc1)c1ccccc1NS(=O)(=O)N1CCCC1	KCNQ1 block 7 | KCNQ1 inh valid 82 | CHO Tl flux inactive | KCNQ2 spec 67% | KCNQ1-KCNE1 inh inactive
O=S(=O)(Nc1c(O)ccc2ccccc12)c1ccc(F)cc1	KCNQ1 block 10 | KCNQ1 inh valid 42 | CHO Tl flux inactive | KCNQ2 spec inactive | KCNQ1-KCNE1 inh 55%
O=C1c2ccccc2CC1(Cc1ccccc1)Cc1ccccc1	KCNQ1 block 9 | KCNQ1 inh valid 124 | CHO Tl flux 0.33 | KCNQ2 spec 114% | KCNQ1-KCNE1 inh 164%
COC(=O)/C(=C\Nc1cccc(Cl)c1C)c1ncc(C(F)(F)F)cc1Cl	none
O=C(Nc1ccccc1N1CCCCC1)C1CCN(S(=O)(=O)c2cccc(C(F)(F)F)c2)CC1	KCNQ1 block 6 | KCNQ1 inh valid 62 | CHO Tl flux inactive | KCNQ2 spec 110% | KCNQ1-KCNE1 inh 48%
CCCCN1C(=O)C2C(c3ccc(OC)cc3O)NC(CC(C)C)(C(=O)O)C2C1=O (stereo unspecified)	none
OC1(c2cccc(C(F)(F)F)c2)CCN(c2ncnc3c2[nH]c2ccccc23)CC1	KCNQ1 block 7 | KCNQ1 inh valid 134 | CHO Tl flux 0.37 | KCNQ2 spec 119% | KCNQ1-KCNE1 inh 146%
O=C(NNC(=O)c1ccccc1-n1cccc1)c1ccc(Cl)cc1	none
CC(=O)Nc1cccc(NC(=S)Nc2ccc(F)c(Cl)c2)c1	KCNQ1 block 8 | KCNQ1 inh valid 61 | CHO Tl flux inactive | KCNQ2 spec inactive | KCNQ1-KCNE1 inh inactive
CCc1c(C#N)c(SCCC(=O)Nc2ccc(F)cc2)nc2c1C(=O)CC(C)(C)C2	KCNQ1 block 12 | KCNQ1 inh valid 130 | CHO Tl flux 0.38 | KCNQ2 spec 98% | KCNQ1-KCNE1 inh 160%
CC(C)NC(=O)Nc1cccc(Cl)c1	none

Assay outcomes as filed in PubChem BioAssay.
